Bioassay records deposited in PubChem by Broad Institute.
ERAP1 inh: blocks human ERAP1 aminopeptidase activity. recombinant ERAP1, Leu-AMC fluorescence, 60 min. actives 0.15% (n = 340,000). inhibition, % at 10.7 µM;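 active = mean replicate inhibition of at least 30%, or all replicates individually reaching that 30% level; inactive = mean below 30% and not every replicate reaching it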;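 note: 0% = neutral control wells and 100% = L-leucinethiol positive control wells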
MLL AF4-AF9 inh: blocks AF4 peptide binding to human AF9; AlphaScreen, biotin-AF4 peptide binding to FLAG-AF9; P42568; AID 651704; actives 0.47% (n = 350,000); inhibition, % at 10 µM;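 active = every replicate reaching a set inhibition limit, whatever the replicate mean, cut at about 25% in these data; inconclusive = mean inhibition reaches that limit but some replicates miss it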;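 note: 0% = plate neutral control median and 100% = total signal loss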
Target sequence (P42568 whole entry, looked up): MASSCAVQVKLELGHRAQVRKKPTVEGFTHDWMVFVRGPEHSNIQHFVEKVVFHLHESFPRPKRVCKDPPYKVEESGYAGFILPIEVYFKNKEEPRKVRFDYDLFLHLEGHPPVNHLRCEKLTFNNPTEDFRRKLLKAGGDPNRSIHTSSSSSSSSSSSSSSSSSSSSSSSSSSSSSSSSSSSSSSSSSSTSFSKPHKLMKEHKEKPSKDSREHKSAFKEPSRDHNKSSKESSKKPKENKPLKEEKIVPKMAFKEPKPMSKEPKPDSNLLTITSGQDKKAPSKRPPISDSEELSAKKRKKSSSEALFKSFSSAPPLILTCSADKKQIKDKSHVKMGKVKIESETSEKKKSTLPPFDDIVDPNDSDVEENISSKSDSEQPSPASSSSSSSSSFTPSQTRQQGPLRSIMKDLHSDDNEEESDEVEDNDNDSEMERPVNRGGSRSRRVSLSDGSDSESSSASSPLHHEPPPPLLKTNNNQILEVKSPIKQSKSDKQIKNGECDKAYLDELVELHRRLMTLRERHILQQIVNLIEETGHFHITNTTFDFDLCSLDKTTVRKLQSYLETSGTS
Rtt109 HAT inh: inhibitors of Candida albicans Rtt109/Vps75 histone acetyltransferase; actives 0.16% (n = 330,000); Q5AAJ8; purified Rtt109/Vps75, ThioGlo CoA-SH fluorescence, 4 h; inhibition, % at 34.9 µM;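 active = inhibition of at least 50% in every replicate; inconclusive = best replicate reaches 50% inhibition but some replicates fall short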
S100A4 MyoIIA: S100A4-myosin IIA interaction inhibition; P26447; S100A4/TAMRA-MyoIIA peptide fluorescence polarization; inhibition, % at 10.7 µM; actives 0.14% (n = 360,000); AID 652163;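 active = mean inhibition of at least 70% across replicates, with every replicate also reaching that level; inconclusive = mean inhibition reaches 70% but some replicates fall short; inactive = mean inhibition below 70%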
Target sequence (P26447 whole entry, looked up): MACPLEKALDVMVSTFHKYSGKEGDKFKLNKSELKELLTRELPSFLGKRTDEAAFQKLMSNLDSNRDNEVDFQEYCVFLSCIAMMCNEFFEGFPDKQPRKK
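Material: human S100A4 monomer with TAMRA-labelled myosin IIA peptide; buffer or medium: HEPES pH 7.2 with CaCl2, KCl, NaCl, DTT, Triton; compound dosing: one concentration per compound; schedule: 5 min incubation before reading; benchmarks: neutral control DMSO, positive control TFP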
miR122 inh: blocks miR-122 activity in Huh7 sensor cells; actives 0.3% (n = 340,000); activation (reporter increase), % at 12.5 µM; Huh7 miR-122 Renilla luciferase sensor, 48 h; neutral wells = 0, positive control = 100;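 active = mean replicate activation score at least 90 and every replicate individually at or above 90; inconclusive = only one of the two criteria met; inactive = neither criterion met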;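 note: higher luciferase means less miR-122 activity so hits act as miR-122 inhibitors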
The depositor's hits bear a star; ? = inconclusive; / = not tested or not shown; + = active, no number; ! = not active in a repeat; [ ] = another dose, or the depositor's remark. Hits are enriched below; roughly 0.86% of the tested compounds scored in any of these assays.

SMILES | ERAP1 inh | MLL AF4-AF9 inh | Rtt109 HAT inh | S100A4 MyoIIA | miR122 inh
Cc1ccccc1/C=C\c1nc2ccccc2c(=O)n1Cc1ccccc1 | / | / | 1 | / | /
CC1CCC2(CC1)NC(=S)N(c1ccccc1)N2 (stereo unspecified) | / | / | 95* | / | -7
O=C(C[C@H]1CC[C@@H]2[C@H](COC[C@H](O)CN2C(=O)Cc2ccccc2)O1)NC1CCCC1 | 1 | -8 | / | -1 | 1[16.7 µM]
Cc1ccc(S(=O)(=O)N(C)C[C@H]2OCCCC[C@H](C)Oc3ccc(NS(=O)(=O)c4ccccc4)cc3C(=O)N([C@H](C)CO)C[C@@H]2C)cc1 | 2 | 1 | / | 97* | -1[16.7 µM]
O=C(Nc1ccccc1)[C@@H]1[C@@H](CO)[C@@H]2Cn3c(cccc3=O)[C@@H]2N1CC1CC1 | 1 | -2 | / | -2 | 2[16.7 µM]
C[C@H](CO)N1C[C@H](C)[C@@H](CN(C)C(=O)Cc2ccccc2)OCCCC[C@H](C)Oc2ccc(NC(=O)Nc3ccc(F)cc3)cc2C1=O | -4 | -1 | / | 0 | -3[16.7 µM]
COc1ccccc1C#Cc1cnc2c(c1)C(=O)N([C@H](C)CO)C[C@@H](C)[C@H](CN(C)C(=O)CC1CC1)O2 | -3 | 1 | / | -8 | 1[16.7 µM]
C#CCOCCOCCOCCNc1nc(N2CCN(C(=O)[C@H](CCCCN)n3cc(CN)nn3)CC2)nc(N2CCN(C(=O)[C@H](CCCCN)n3cc([C@@H](N)CC(N)=O)nn3)CC2)n1 | 6 | 40* | 11 | -3 | /
COc1cccc(C2NC(=S)NC(C)=C2C(=O)c2ccccc2)c1OC (stereo unspecified) | 1 | 0 | 8 | -9 | 147*
O=C1COc2ccc(C(=O)NCc3ccco3)cc2N1 | -1 | 5 | 67* | -1 | 3
CC(C)NC(=O)N1[C@H](CO)[C@@H](c2ccccc2)C12CN(C(=O)Cc1ccccc1)C2 | -8 | -22 | / | -4 | /
C[C@@H]1CN([C@@H](C)CO)C(=O)c2ccccc2-c2ccccc2CO[C@@H]1CN(C)C(=O)Oc1ccccc1 | 0 | -4 | / | 2 | /
CCn1cc(/C=C(\NC(=O)c2cc(OC)c(OC)c(OC)c2)C(=O)NCCN2CCOCC2)c2ccccc21 | 0 | 2 | -2 | -2 | -2
COC(=O)c1[nH]nc(-c2ccccc2)c1-c1ccccc1 | / | -1 | 54* | 2 | /
C[C@H]1CN([C@@H](C)CO)C(=O)Cc2cc(NC(=O)NC3CCCCC3)ccc2O[C@@H]1CN(C)C(=O)Nc1cccc2ccccc12 | 3 | -2 | / | 0 | 2[16.7 µM]
COC(=O)C[C@H]1C[C@@H]2c3cc(NC(=O)CC4CC4)ccc3O[C@@H]2[C@@H](CO)O1 | -1 | -3 | / | 1 | -4[16.7 µM]
CCCN1[C@@H]2Cn3c(ccc(-c4ccccc4)c3=O)[C@H]1[C@@H](C(=O)NCCc1cn(C)cn1)[C@@H]2CO | 1 | 2 | / | -4 | -4[16.7 µM]
O=C(c1ccc(F)cc1)N1CC[C@@H]2[C@H]1c1cc(C3=CCCCC3)ccc1N[C@@H]2CO | / | / | / | / | -4[16.7 µM]
C[C@H]1CN([C@@H](C)CO)C(=O)c2cccc(NS(=O)(=O)c3cccs3)c2O[C@@H]1CN(C)Cc1ccc(C(F)(F)F)cc1 | 0 | 1 | / | -3 | 119*[16.7 µM]
CNC(=O)c1ccc(NC(=O)CC23CC4CC(CC(C4)C2)C3)cc1 | -2 | 3 | 7 | 3 | 2
CCCCOC(=O)Cn1c(=O)n(CC(=O)OCCCC)c2ccccc21 | / | / | 15 | / | 0
O=C(C1CCOCC1)N1CCCC(N2CCN(c3cccc(C(F)(F)F)c3)CC2)C1 (stereo unspecified) | 0 | 2 | 52* | 2 | -7
CCOc1ccc(/C=N/NC(=O)c2ccccc2C)cc1CN1CC2CC(C1)c1cccc(=O)n1C2 (stereo unspecified) | -2 | / | 1 | 94* | -9
CC(=NNc1cc(C)c2ccccc2n1)c1ccccn1 | 0 | 29* | / | 6 | /
C[C@H](CO)N1C[C@H](C)[C@H](CN(C)Cc2ccc(C(=O)O)cc2)Oc2ccc(NC(=O)Nc3cccc4ccccc34)cc2CC1=O | 51* | 1 | / | -8 | 6[16.7 µM]
SMILES | ERAP1 inh | MLL AF4-AF9 inh | Rtt109 HAT inh | S100A4 MyoIIA | miR122 inh
CC1CCC(C(C)C)C(OC(=O)Cn2c(-c3ccc(Cl)cc3)[n+](C)c3ccccc32)C1 (stereo unspecified) | 31* | 17 | 19 | -1 | -26
CCn1cc(S(=O)(=O)CC(=O)Nc2cccc(C)c2)c2ccccc21 | -6 | 0 | 0 | -1 | 26
COc1cccc(-c2ccc3c(c2)[C@@H]2[C@@H](CCN2C(=O)C2CCCCC2)[C@H](CO)N3)c1 | 0 | 36* | / | -18 | /
C[C@H]1CN([C@@H](C)CO)C(=O)c2cccc(NC(=O)c3ccncc3)c2O[C@@H]1CN(C)C(=O)Nc1ccc(C(F)(F)F)cc1 | 1 | 1 | / | -12 | -2[16.7 µM]
CN1c2ccc(C3=CCCCC3)cc2[C@@H]2[C@@H](CCN2C(=O)C2CCC2)[C@@H]1CO | 3 | 28* | / | 4 | /
O=C(CN1CCOCC1)Nc1cccc(C(F)(F)F)c1 | -1 | 1 | 55* | 2 | /
C[C@@H]1CCCCO[C@H](CN(C)C(=O)NC2CCCCC2)[C@H](C)CN([C@H](C)CO)C(=O)c2cc(NS(=O)(=O)c3cccs3)ccc2O1 | -1 | -3 | / | 14 | -6[16.7 µM]
CC(C)C#Cc1cnc2c(c1)C(=O)N([C@H](C)CO)C[C@H](C)[C@H](CN(C)C(=O)Nc1ccc(F)cc1)O2 | 12 | 3 | / | 78* | 9[16.7 µM]
C[C@@H]1CN([C@@H](C)CO)C(=O)c2cccc(NC(=O)Nc3ccccc3)c2O[C@@H]1CN(C)Cc1ccc(C(=O)Nc2ccccc2N)cc1 | 1 | 1 | / | -1 | 140*[16.7 µM]
COc1ccc2c3c(n(C)c2c1)[C@@H](CO)N(C(=O)Nc1ccc(F)cc1)CC31CCN(C)CC1 | -4 | -2 | / | 82* | /
Cc1ccc(S(=O)(=O)N2C[C@H](O)COC[C@@H]3O[C@H](CC(=O)NCC4CCCCC4)CC[C@H]32)cc1 | 2 | 11 | / | 15 | 3[16.7 µM]
COc1ccc(NS(=O)(=O)c2cccc(NC(=O)COc3ccccc3[N+](=O)[O-])c2)cc1 | -13 | 0 | -9 | -2 | 146*
C[C@@H]1CN([C@@H](C)CO)C(=O)c2cccc(N(C)C)c2O[C@@H]1CN(C)Cc1ccc(C(=O)Nc2ccccc2N)cc1 | 0 | 4 | / | 14 | 109*[16.7 µM]
COc1ccc(CN(C)C[C@H]2OCCCC[C@@H](C)Oc3ccc(NC(=O)Nc4ccc5c(c4)OCO5)cc3C(=O)N([C@@H](C)CO)C[C@H]2C)cc1 | -3 | 32* | / | -5 | 2[16.7 µM]
C[C@H](CO)N1C[C@H](C)[C@H](CN(C)S(C)(=O)=O)Oc2cc(C#Cc3ccccc3)ccc2S1(=O)=O | -3 | 0 | / | 18 | 4[16.7 µM]
Cc1ccc(N=C2NC(=O)/C(=C\c3cccs3)S2)cc1C | 2 | 5 | -1 | 13 | /
CN1c2ccc(C3=CCCCC3)cc2[C@H]2[C@H](CCN2C(=O)C2CCCCC2)[C@@H]1CO | 0 | 30* | / | 0 | /
CC(=O)N1CCCCN2[C@H](CO)[C@H](c3ccc(C#Cc4ccccc4F)cc3)[C@@H]2C1 | 0 | -2 | / | 97* | 30[16.7 µM]
CNC(=O)C[C@H]1CC[C@H]2[C@@H](COC[C@H](O)CN2S(=O)(=O)c2ccc(Oc3ccccc3)cc2)O1 | 0 | -1 | / | -2 | 7[16.7 µM]
Cn1c(CCC(=O)Nc2cc(S(C)(=O)=O)ccc2Cl)nc2cc(S(=O)(=O)N3CCOCC3)ccc21 | 63* | 1 | -6 | -5 | -2
O=C1/C(=C/c2cccs2)CCC/C1=C\c1cccs1 | 3 | 0 | 0 | -1 | 8
COc1ccccc1/C=C/C=N/NC(=O)Cc1cccn1C | 1 | 56* | 17 | 3 | /
c1ccc(CNCCC(Cc2ccccc2)c2ccco2)cc1 (stereo unspecified) | -9 | 6 | 2 | -13 | /
CCCNC(=O)C[C@H]1CC[C@@H]2[C@@H](COc3ccc(NC(=O)NCCC)cc3C(=O)N2C)O1 | -4 | -2 | / | 2 | /
